Shown is part of a subset that was picked to be rich in hits.
pCIP destab: p/CIP protein destabilization; Q05BA5; F442A p/CIP-EGFP cells, EGFP fluorescence, 16 h; decrease of EGFP signal, % at 10 µM; 290,000 tested, 0.01% active; AID 1984;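 active means EGFP signal decrease of at least 30% at 10 µM or well 3 SD below plate mean, unless failing retest; inactive means the rest, including hits failing retest or dose response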
CHOP inhibitor: blocks CHOP induction under ER stress | CHO-K1 CHOP-promoter luciferase, tunicamycin-induced, 15-18 h | inhibition, % at 10 µM | 220,000 tested, 3.8% active | AID 2732;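 active means compounds that reduced the stress-induced luciferase reporter signal by more than about 70% of percent inhibition, limit read from the data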;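 further: 0% = tunicamycin plus vehicle and 100% = wells without tunicamycin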
Dynein cargo inh: dynein cargo transport inhibition; 3617.4 mouse cells, GR-EGFP nuclear translocation imaging; test concentration mostly 20 µM; stimulated with dexamethasone, 1 µM; active compounds read low; z-score, hits read low; 220,000 tested, 0.47% active; AID 1381;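 active means plate z-score of nuclear minus cytoplasmic receptor signal below a set negative limit, without overly bright fluorescence or cell loss, cut at about -3.5 in these data, passing the limit was not always enough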;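 further: z-score of nuclear minus cytoplasmic ring GR-EGFP intensity difference per well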
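Buffer or medium – tet-free medium with charcoal-stripped serum · Signal – automated 10x imaging of fixed Hoechst-stained cells · Also added – dexamethasone agonist, 1.0 µM final, for 30 min · Incubation – induction 48 h, compound 1 h, agonist 30 min · Read-out – GR-EGFP nuclear translocation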
B2AR ag: agonists of human beta-2 adrenergic receptor inducing internalization; P07550; Am2.2-beta2AR cells, FAP receptor internalization, flow cytometry; response, % (no concentration beside the values); 340,000 tested, 0.43% active;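 active means response above a set limit, near 3 SD of response in nonfluorescent compounds, cut at about 42% in these data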
Target sequence (P07550 whole entry, looked up): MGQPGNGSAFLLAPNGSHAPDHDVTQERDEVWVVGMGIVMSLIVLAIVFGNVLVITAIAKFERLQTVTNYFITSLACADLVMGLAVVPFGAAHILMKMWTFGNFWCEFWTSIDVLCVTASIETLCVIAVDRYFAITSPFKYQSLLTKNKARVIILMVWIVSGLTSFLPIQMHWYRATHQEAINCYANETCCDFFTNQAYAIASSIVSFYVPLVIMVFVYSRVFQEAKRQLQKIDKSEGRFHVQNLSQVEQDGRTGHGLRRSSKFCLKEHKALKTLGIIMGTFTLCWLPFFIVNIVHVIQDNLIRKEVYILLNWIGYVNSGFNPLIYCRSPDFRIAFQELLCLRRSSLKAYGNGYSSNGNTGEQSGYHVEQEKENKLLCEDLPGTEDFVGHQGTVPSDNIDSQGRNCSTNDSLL
UPR XBP1 act: activators of adaptive arm of unfolded protein response (XBP1); CHO-XBP1 luciferase reporter, IRE1-XBP1 UPR activation, luminescence; percent of tunicamycin response, DMSO as zero; activation, % at 20 µM; 330,000 tested, 0.33% active;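 active means versus positive control, 20 µM dose yields 30% or more activation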;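 further: 100% = tunicamycin at 10 µg/mL and 0% = DMSO only wells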
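Material – CHO cell line with stable XBP1 luciferase reporter · Buffer or medium – F12 plus 10% FBS · Compound – single point, 20 µM final compound, 1% DMSO · Schedule – 16-18 h cell attachment at 37 °C, then 6 h compound exposure · Signal – Steady-Glo luminescence read · Benchmarks – high control tunicamycin 10 µg/mL final, low control DMSO vehicle only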
CHOP UPR activ: activators of apoptotic arm of unfolded protein response (CHOP); CHO-CHOP luciferase reporter, UPR activation, luminescence; percent of tunicamycin response over DMSO baseline; activation, % at 10 µM; 330,000 tested, 0.34% active; AID 449763;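 active means at 10 µM dose, activation of 40% or more, normalized to positive control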;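 further: 100% = tunicamycin at 10 µg/mL and 0% = DMSO alone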
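Dosing – one dose, 10 µM in 0.5% DMSO · System – CHO-CHOP cells, stable luciferase reporter of PERK-eIF2a-CHOP signalling · Input – 500 cells/well · Control set – tunicamycin 10 µg/mL final as positive, DMSO-only wells as negative · Timing – 6 h compound treatment, 37 °C · Measure – % activation vs tunicamycin · Technique – luminescence read with Steady-Glo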
XBP1 UPR conf: adaptive UPR (XBP1) activation, confirmed. 1,000 tested, 63% active. CHO-XBP1 IRE1-XBP1 luciferase reporter, luminescence. shares compounds with UPR XBP1 act. activation, % at 20 µM. AID 485299;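 active means reporter signal at least 30% of the positive control's activation in two or more of four replicate wells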;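 further: plate controls were DMSO negative control for no effect and tunicamycin 10 µg/mL positive control for full effect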
Active calls of the source: *; x = no result shown.

SMILES | pCIP destab | CHOP inhibitor | Dynein cargo inh | B2AR ag | UPR XBP1 act | CHOP UPR activ | XBP1 UPR conf
Fc1ccc(NC(=S)NCc2cccs2)cc1 | -2.6 | 13.9 | 1.36 | -0.3 | -1.5 | -0.2 | x
Cc1cc(C(=O)CSc2nnc(N)s2)c(C)n1CCc1ccc(Cl)cc1 | -3.0 | 40.1 | 0.00319 | 6.1 | 1.3 | 1.7 | x
CCCSc1cc(NCCOC(C)=O)c([N+](=O)[O-])c2nonc12 | -1.8 | 19.9 | -0.155 | -3.9 | -2.2 | -2.0 | x
CCOc1ccc(Oc2c(/C=N/NC(N)=O)c(C)nn2-c2ccccc2)cc1 | -4.2 | 38.2 | 0.866 | -2.1 | 9.9 | -2.8 | x
CCN1C(=O)[C@H]2[C@H]3CN=C(SCc4ccc(C)cc4)N3[C@@](C)(C(=O)OC)[C@H]2C1=O | x | x | x | -4.2 | 1.2 | 2.0 | x
CCOC(=O)c1nnc(-c2ccc(C)cc2)nc1Oc1ccccc1Cl | 1.2 | 77.9* | -3.07 | -7.1 | 37.0* | 9.1 | 48.6*
O=C(CN1C(=O)C2C3C=CC(C3)C2C1=O)Nc1nncs1 (stereo unspecified) | 10.3 | 5.8 | 0.238 | 1.0 | -1.0 | -0.4 | x
Cc1ccc(CNCC(O)(c2ccccc2)c2ccc(F)cc2)cc1 (stereo unspecified) | -23.4 | 50.7 | x | 1.1 | 0.3 | -2.9 | x
Cc1ccc(C)c(SCC(=O)NCC(c2ccco2)N2CCCCC2)c1 (stereo unspecified) | x | x | x | 8.5 | -1.6 | -1.2 | x
CC1CC(C)CN(C(=O)COC(=O)c2c[nH]c3ccccc23)C1 (stereo unspecified) | x | x | x | -0.1 | 0.4 | -0.8 | x
Oc1ccc2ccccc2c1C=Nc1ccccc1-c1nc2ccccc2[nH]1 | -0.9 | 72.6* | -1.14 | 7.1 | 36.8* | 26.5 | 4.6
COc1cc2sc(-c3ccccc3OC)c(-c3ccc(OCCN4CCCCC4)cc3)c2cc1OC | x | x | x | 38.8 | 23.8 | 6.9 | x
Cc1ccc(NC(=O)NCCCN2CCCC2=O)c(C)c1 | -3.3 | x | x | 2.9 | -2.3 | 0.4 | x
c1ccc2c(c1)CN1CCCC1=N2 | 3.8 | x | x | -9.1 | -2.9 | 2.3 | x
N#C/C(=C\Nc1ccc2cn[nH]c2c1)c1nc(-c2ccc(Cl)cc2)cs1 | -2.1 | 13.9 | 0.388 | -13.6 | 101.1* | 11.8 | 72.0*
O=C(Nc1ccc(O)c2c(=O)cc(-c3cccc(Cl)c3)oc12)c1cccc(Cl)c1 | 6.7 | -61.9 | 0.694 | -20.0 | 73.5* | 33.2 | 69.8*
Cc1ccc2nc(N(CCCN(C)C)C(=O)c3ccc(S(=O)(=O)N4CCc5ccccc5C4)cc3)sc2c1 | -11.0 | x | x | 17.5 | 93.5* | 36.2 | 49.2*
CN(C)CCCN(C(=O)c1ccc(S(=O)(=O)N2CCc3ccccc3C2)cc1)c1nc2ccc(F)cc2s1 | 3.4 | x | x | 49.4* | 31.3* | 24.5 | 71.2*
CC(C)CCOc1ccc(-c2c(=O)n(OCc3ccc([N+](=O)[O-])cc3)c3ccccc3[n+]2[O-])cc1 | -12.3 | 1.2 | -0.374 | -0.5 | 41.4* | 15.8 | 6.3
CCOC(=O)c1sc(NC(=O)CSc2nc3ccccc3s2)c(C(=O)OCC)c1C | -3.2 | 22.4 | -0.639 | x | -1.5 | 1.4 | x
Cc1cc(C)c2sc(N(CCCN(C)C)C(=O)c3ccc(S(=O)(=O)N4CCCc5ccccc54)cc3)nc2c1 | x | x | x | 33.3 | 31.2* | 8.5 | 54.0*
COc1ccc([N+](=O)[O-])cc1COc1ccc2c(-c3ccccc3)cc(=O)oc2c1 | 8.2 | 17.7 | -0.208 | 2.0 | 47.5* | 5.8 | 142.6*
Cc1c(Cl)c([N+](=O)[O-])nn1CC(=O)NCc1cccs1 | -1.6 | -14.8 | 0.689 | -4.3 | 0.9 | -2.0 | x
COc1cccc(C(=O)Oc2cc3c4c(c2)C(C)=CC(C)(C)N4C(=O)C3=O)c1 | -13.5 | 6.6 | -0.406 | 14.7 | 50.4* | 3.3 | 253.4*
CCC(=O)NC1=C(NC(C)c2ccccc2)C(=O)c2ccccc2C1=O (stereo unspecified) | 2.2 | 3.1 | 1.07 | -7.2 | 0.7 | -1.5 | x
SMILES | pCIP destab | CHOP inhibitor | Dynein cargo inh | B2AR ag | UPR XBP1 act | CHOP UPR activ | XBP1 UPR conf
COc1ccccc1-c1sc2cc3c(cc2c1-c1ccc(OCCN2CCCCC2)cc1)OCO3 | x | x | x | 37.6 | 34.9* | 6.3 | 35.9*
Cc1ccc(C)c(S(=O)(=O)NCC(=O)Nc2sc3c(c2C(N)=O)CCC(C)C3)c1 (stereo unspecified) | -7.3 | -31.3 | -0.885 | 3.7 | 31.7* | 9.0 | 24.4
Cn1c(SCC(=O)Nc2cc(S(=O)(=O)N3CCOCC3)ccc2N2CCOCC2)nnc1-c1ccncc1 | -9.3 | 4.5 | -0.0186 | -8.0 | 2.3 | 0.4 | x
CCOCCCNC(=O)c1ccc(/C=C2\Oc3ccccc3N(C)C2=O)cc1 | -0.3 | x | x | -0.7 | 16.5 | 4.4 | x
COCc1ccc(CN2CCc3c([nH]c4ccccc34)C2CC(C)C)o1 (stereo unspecified) | -14.4 | -1.6 | -1.2 | -1.6 | -2.4 | -0.5 | x
O=C(Nc1ccccc1)C(O)C(O)C(=O)Nc1ccccc1 (stereo unspecified) | 18.6 | 29.1 | -0.393 | 20.7 | -1.6 | 1.1 | x
O=C(N/N=C/c1cccc([N+](=O)[O-])c1)c1c[nH]c2ccccc12 | -12.3 | -36.8 | -0.444 | 4.4 | 2.1 | 5.5 | x
Cc1ccc(-c2nnn(CC(=O)N(Cc3cccs3)C(C(=O)NC3CCCCC3)c3ccco3)n2)o1 (stereo unspecified) | -22.2 | 17.2 | 0.605 | 5.3 | 47.8* | 0.8 | 38.5*
CC1CCc2c(sc(NC(=O)CCc3nc4ccccc4c(=O)[nH]3)c2C#N)C1 (stereo unspecified) | x | x | x | -3.8 | 168.7* | 21.4 | 198.4*
CCOC(=O)CC(=O)CSc1nc(-c2ccc3c(c2)OCO3)cc(C(F)(F)F)c1C#N | -26.4 | 8.7 | -0.62 | -84.8 | 37.6* | -2.1 | 11.2
COc1ccc(/C=N/Nc2cc(C)nc3ccc(Br)cc23)cc1 | 8.7 | x | x | 36.7 | 32.1* | 20.0 | 36.3*
O=c1cc(N2CCc3ccccc3C2)[nH]c(=O)n1Cc1ccc(F)cc1 | -14.4 | -0.9 | 3.11 | -1.4 | 42.5* | -1.6 | -0.5
N#Cc1c(N2CCN(C(=O)c3ccccc3Cl)CC2)nc(-c2ccccc2)c2c1CCCC2 | -7.5 | 5.4 | -0.182 | 6.5 | -3.2 | -1.1 | x
O=C(NNc1cc(Br)c(O)c(Br)c1)c1ccccc1 | 5.1 | 40.6 | -1.08 | 6.9 | -1.0 | 0.4 | x
C=CCn1c(=O)c2ccc(C(=O)NCc3ccccc3)cc2n(Cc2ccc(C)cc2)c1=O | -1.8 | 79.5* | 2.51 | -3.5 | 43.8* | 1.1 | 18.3
COc1cc(-c2noc(C)c2C#Cc2ccc(N)cc2)cc(OC)c1OC | 1.6 | x | x | 16.6 | 59.4* | 3.0 | 23.7
CCC(=O)Oc1c(S(=O)(=O)c2ccc(C)cc2)c(C)nn1C(C)(C)C | -0.9 | 46.2 | -0.793 | 6.8 | -4.2 | -0.6 | x
CCCCOc1ccccc1C1NC(=O)CCC1[N+](=O)[O-] (stereo unspecified) | 2.2 | x | x | 1.7 | -4.4 | 5.0 | x

Screening data as filed in PubChem.
